Bioassay records from PubChem.
CCR6 antag: CCR6 (human) receptor antagonism; actives 0.49% (n = 340,000); CHO-K1 CCR6 PathHunter beta-arrestin, luminescence, CCL20-stimulated; inhibition, % at 20 µM;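 active means compounds whose inhibition of the agonist-driven luminescence signal at 20 µM reaches about 50%, limit read from the data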;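 further: cells stimulated with CCL20 at 14 nM final; plate controls were DMSO with CCL20 for no effect and DMSO without agonist for full effect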
EBI2 block: blocks human EBI2 receptor beta-arrestin signaling; EBI2 beta-arrestin recruitment, luminescence, 7a,25-OHC stimulated; inhibition, % at 5 µM; actives 0.81% (n = 360,000); in the data active means inhibition above about 38%;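 further: enzyme fragment complementation signal reports receptor beta-arrestin coupling in cells; 0% = agonist plus DMSO wells and 100% = wells without agonist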
APJ ag: APJ receptor agonism; P35414; CHO-K1 APJ PathHunter beta-arrestin, luminescence; 0% DMSO wells, 100% apelin; activation, % at 20 µM; actives 0.11% (n = 330,000); AID 2520;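 active means activation more than six SD over the plate average, tested at 20 µM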;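 further: 0% = DMSO alone and 100% = apelin-13 at 10 nM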
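assay system = CHO-K1 APJ beta-arrestin complementation cell line | input = cell density 1000 per well | dosing = compound 20 µM once, DMSO 1% | timing = compound 90 min 25 °C, reagent 1 h | measured by = luminescence from split beta-galactosidase complementation, Galacton Star/Emerald II substrate | read-out basis = APJ agonist activity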
APJ antag: antagonists of human APJ apelin receptor. CHO-K1 APJ beta-arrestin complementation, luminescence. AID 2521. inhibition, % at 20 µM. P35414. actives 0.32% (n = 330,000);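 active means inhibition above about 40% at 20 µM, limit read from the data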;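 further: cells challenged with 10 nM apelin-13 agonist together with compound; plate controls were apelin-13 plus DMSO wells for no effect and DMSO wells lacking apelin-13 for full effect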
CXCR6 block: CXCR6 (human) receptor inhibition. O00574. CHO-K1 PathHunter CXCR6 beta-arrestin, luminescence. inhibition, % at 20 µM. actives 0.36% (n = 360,000). AID 602244; in the data active means inhibition above about 34%, passing the limit was not always enough;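 further: antagonist mode with CXCL16 agonist at 10 nM final; 0% = 10 nM CXCL16 with DMSO and 100% = unstimulated wells without agonist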
Target sequence (O00574 whole entry, looked up): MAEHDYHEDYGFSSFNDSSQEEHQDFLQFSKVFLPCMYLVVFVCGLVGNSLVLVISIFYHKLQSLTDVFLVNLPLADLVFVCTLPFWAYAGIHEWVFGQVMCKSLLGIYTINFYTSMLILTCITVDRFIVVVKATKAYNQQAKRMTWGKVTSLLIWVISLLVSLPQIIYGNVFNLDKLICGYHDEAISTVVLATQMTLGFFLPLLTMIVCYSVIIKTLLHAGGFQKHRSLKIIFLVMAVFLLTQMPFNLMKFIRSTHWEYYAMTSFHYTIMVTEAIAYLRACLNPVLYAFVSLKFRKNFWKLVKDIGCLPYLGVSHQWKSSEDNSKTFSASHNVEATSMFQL
CXCR6 confirm: CXCR6 antagonism confirmation, single concentration; actives 65% (n = 700); inhibition, % at 20 µM; CHO-K1 CXCR6 PathHunter beta-arrestin, luminescence; shares compounds with CXCR6 block; AID 602409;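 active means mean inhibition over four retests above 40%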;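 further: receptor stimulated with 10 nM CXCL16 agonist; beta-galactosidase fragment complementation upon beta-arrestin recruitment to receptor; plate controls were CXCL16 plus DMSO for no effect and DMSO without CXCL16 for full effect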
EBI2 conf: EBI2 (human) antagonism, single concentration confirmation; shares compounds with EBI2 block; EBI2 beta-arrestin luminescence, 7a,25-OHC antagonism; inhibition, % at 5 µM; actives 29% (n = 2,400);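 active means inhibition of at least 50%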
EBI2 ag: EBI2 agonism counter-screen; shares compounds with EBI2 block; EBI2-expressing cells, agonist mode, luminescence, 60 min; 0% vehicle, 100% 7α,25-dihydroxycholesterol control; activation, % at 5 µM; 2,400 tested, under 10 active; AID 652000;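 active means activation of at least 50%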
bGal cs: inhibits E. coli beta-galactosidase, counter-screen for EBI2 antagonists; purified beta-galactosidase, luminescent Galacton Star, 15 min; shares compounds with EBI2 block; actives 1% (n = 2,400); AID 652176; inhibition, % at 5 µM;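 active means replicate-average signal at least 3 plate SD below neutral wells, shown as high inhibition, flagging enzyme-inhibiting false positives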;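 further: 0% = DMSO wells with enzyme and 100% = wells lacking enzyme; higher means stronger loss of beta-gal luminescence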
Numbers without * were called inactive; / = no result shown. In the library only some 1.5% were active in any assay of this set; here they are far more common.

SMILES	CCR6 antag	EBI2 block	APJ ag	APJ antag	CXCR6 block	EBI2 conf	EBI2 ag	bGal cs	others
COc1ccc(-c2c(C(=O)c3ccccc3)[nH]c(N)c2C(=O)c2ccc(Br)cc2)cc1OC	/	42*	/	/	61*	41	-2	0	CXCR6 confirm=65*
Cc1cc(C)c2c(=O)n(CC(=O)Nc3ccc(Cl)cc3)sc2n1	11	8	6	1	65*	/	/	/	CXCR6 confirm=10
COc1ccc(-c2cn(Cc3cccc(OC)c3)nn2)cc1	5	43*	-4	3	-2	22	1	2
CCCCCCCCN1C(=O)[C@H](CC(=O)NCc2ccc(OC)c(OC)c2)C[C@@]2(C(=O)OCC)CCCC=C12	/	10	/	/	22	/	/	/
Cc1cc(C)nc(N/N=C/C2=C(O)CC(c3ccc(F)cc3)CC2=O)n1 (stereo not given)	78*	57*	-13	23	60*	67*	-5	-5	CXCR6 confirm=26
NC(c1csc(NC(=O)c2cccc(OC(F)(F)F)c2)n1)c1ccccc1Cl (stereo not given)	/	3	/	/	24	/	/	/
CCN(CC)C(=O)c1cccc(-c2csc(C(O)c3ccc(F)c(F)c3)n2)c1 (stereo not given)	/	6	/	/	-9	/	/	/
COc1ccc([C@H]2CC(=O)C=C(c3ccc(C)c(F)c3)C2)cc1	14	53*	-4	4	-1	46	2	-2
COc1ccccc1/C=N/NC(=O)NC12CC3CC(CC(C3)C1)C2	9	47*	-4	-36	-6	41	1	4
CC(C)C[C@@H]1Cc2[nH]c(=S)[nH]c(=O)c2[C@H](C)O1	/	-3	/	/	-6	/	/	/
CCc1nc2c(OCCc3cccc(OC)c3)cccn2c1N(C=O)Cc1ccccc1	/	11	/	/	8	/	/	/
O=C(/C=C1\OCc2cc(OCc3ccccc3)ccc21)OCc1ccccc1	/	46*	/	/	/	32	-1	-15
CCOC(=O)CS(=O)(=O)c1nc(-c2ccccc2)cc(C(F)(F)F)n1	23	20	-4	30	51*	/	/	/	CXCR6 confirm=44*
COC(=O)c1ccc(-c2nn(C)c(=O)c3ccccc23)cc1	8	-2	-3	-53	1	/	/	/
CCOC(=O)C1(C)CCCCCN1C(=O)/C=C/c1ccccc1 (stereo not given)	/	-12	/	/	1	/	/	/
c1ccc(Nc2nc(NCC3CCCO3)c3ccccc3n2)cc1 (stereo not given)	-11	12	1	-52	-5	/	/	/
CSc1ccc(Cn2c(C)c(C(=O)NCc3ccco3)sc2=O)cc1	/	6	/	/	0	/	/	/
N#C/C(=C\c1ccc(-c2nc3ccccc3s2)o1)C(N)=O	9	39	-1	5	4	/	/	/
CC(=O)c1ccc(OCC(=O)N2CCN(S(=O)(=O)c3ccc(C)cc3C)CC2)cc1	-16	65*	-1	-7	-4	29	0	9
Cc1cc(C(C)(C)C)oc1C(=O)N1CCN(C(=O)c2oc(C(C)(C)C)cc2C)CC1	13	48*	/	/	14	30	0	6
CCCC(=O)N1CCC1(C)C(=O)NS(=O)(=O)c1ccccc1 (stereo not given)	/	1	/	/	1	/	/	/
O=[N+]([O-])c1ccccc1N/N=C/c1ccccc1	27	0	-3	12	11	/	/	/
